# From PubChem BioAssay
# Most compounds without a hit are left out; they make up all but 2.6% or so of the library.
# Scp-1 inhibitor: Scp-1 phosphatase inhibitors, primary screen, biochemical, colorimetric, uHTS. Carboxy-terminal domain RNA polymerase II polypeptide A small phosphatase 1 (Homo …. 340,000 compounds, 0.88% hits. inhibition, % at 20 µM. Recombinant Scp1, phosphopeptide, malachite green phosphate absorbance;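 active = inhibition above about 50% at 20 µM, limit read from the data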;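 note: plate controls were DMSO wells with enzyme for no effect and wells lacking enzyme for full effect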
# Target sequence (Q9GZU7 76-261 limits assumed): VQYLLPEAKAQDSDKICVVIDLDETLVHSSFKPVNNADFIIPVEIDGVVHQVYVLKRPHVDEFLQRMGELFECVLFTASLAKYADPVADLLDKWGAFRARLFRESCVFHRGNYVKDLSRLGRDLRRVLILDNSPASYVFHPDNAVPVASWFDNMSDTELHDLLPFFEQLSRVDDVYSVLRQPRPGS
#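 Material: truncated SCP-1 phosphatase (76-261aa) / Buffer or medium: 50 mM Tris acetate pH 5.5, 0.005% Tween-20, 10 mM MgCl2 / Compound dosing: one concentration, 20 µM, with 1.0% DMSO / Incubation: 45 min room-temperature reaction, 5 min colour, 30 min stabiliser / Detection: colorimetric free-phosphate detection, absorbance 630 nm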
# STEP inh: STEP phosphatase inhibitors, primary screen, biochemical, fluorescence intensity, uHTS. Tyrosine-protein phosphatase non-receptor type 5 (Homo sapiens), P54829. recombinant STEP, OMFP fluorogenic substrate. inhibition, % at 20 µM. 360,000 compounds, 0.25% hits. AID 588621, 2011;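 active = inhibition at 20 µM, scaled per plate between control wells, above about 37%, limit read from the data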;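 note: 0% = DMSO with enzyme and substrate and 100% = substrate only without enzyme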
#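 Material: STEP (striatal-enriched tyrosine phosphatase) enzyme, cell-free | Medium: 50 mM Bis-Tris pH 6.0 with 2.5 mM DTT and 0.005% Tween 20 | Read-out: Percent inhibition scaled to no-enzyme and uninhibited-enzyme controls, plate-pattern corrected | Signal: Fluorescence read at 480 nm ex / 540 nm em | Times: 20 min reaction, room temperature, in the dark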
# LMPTP block: LMPTP phosphatase inhibitors, primary screen, biochemical, fluorescence intensity, uHTS | Low molecular weight phosphotyrosine protein phosphatase (Homo sapiens), P24666 | recombinant LMPTP-A, OMFP fluorogenic substrate | inhibition, % at 20 µM | 360,000 compounds, 0.22% hits | AID 651560, 2012;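 active = compounds that cut the enzyme signal by at least half of the control window in the single-dose screen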;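 note: plate controls were DMSO wells with enzyme plus substrate for no effect and substrate without enzyme for full effect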
# Target sequence (P24666 whole entry, looked up): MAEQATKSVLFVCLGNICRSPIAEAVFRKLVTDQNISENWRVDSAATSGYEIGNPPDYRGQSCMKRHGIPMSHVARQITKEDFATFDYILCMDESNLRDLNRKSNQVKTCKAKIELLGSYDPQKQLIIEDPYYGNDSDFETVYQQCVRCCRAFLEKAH
#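 Buffer or medium: Bis-Tris pH 6.0, DTT, detergent; Assay system: LMPTP-A enzyme; Quantity: 0.625 nM enzyme; Detection: endpoint fluorescence intensity; Times: 50 min dark incubation at room temperature; Controls: substrate-only low control, DMSO enzyme-plus-substrate high control; Doses: single 20 µM dose; Read-out: percent inhibition versus substrate-only and uninhibited controls; Reagent: 400 µM OMFP.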
# rCAG binder: binders of r(CAG) RNA repeats, primary screen, biochemical, fluorescence | 370,000 compounds, 1.3% hits | r(CAG) RNA repeat, TO-PRO-1 dye displacement fluorescence | inhibition, % at 3 µM;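 active = inhibition above the plate cutoff, the mean of all test compounds on that plate plus 3 SD, cut at about 35% in these data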;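 note: 0% = DMSO alone and 100% = 100 µM mitoxantrone as full dye displacement; higher means more dye released from RNA so lower well fluorescence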
# NadD inh: inhibitors of S. aureus NadD, primary screen, biochemical, colorimetric, uHTS; purified NadD enzyme, colorimetric absorbance read-out; 360,000 compounds, 0.78% hits; AID 602399, 2012; inhibition, % at 20 µM; in the data active = inhibition above about 26%
# * = called active by the depositor; · = not tested or not shown; ! = repeats disagree.
SMILES,Scp-1 inhibitor,STEP inh,LMPTP block,rCAG binder,NadD inh
CCN(CC)c1ccc(C(=C2C=CC(=[N+](CC)CC)C=C2)c2ccc(N(CC)CC)cc2)cc1,-2,25,81*,22,6
CCOC(=O)[C@]12CCCC=C1N(CCCOC)C(=O)[C@@H]2CC(=O)N1CCSCC1,·,·,·,2,·
CC[n+]1cc(-c2ccccc2)nc(N2CCOCC2)n1,99*,-2,-1,-1,14
O=C1CC(=O)N(CCNc2ncc(C(F)(F)F)cc2Cl)C(=O)N1,-6,-12,2,51*,2
CCCCCCCCN1C(=O)[C@@H](CC(=O)NCCCOCCCC)C[C@@]2(C(=O)OC)C1=C[C@H](COCc1ccccc1)O[C@@H]2C,·,·,·,7,·
COc1ccc(NC(=O)Nc2ccccc2C(=O)N2CCCC2)cc1OC,·,·,·,2,·
CCC(C)[C@H](NC(=O)NCCCc1ccccc1)C(=O)OC (stereo partly drawn),-2,0,0,-7,-1
CCOC(=O)c1cc(-c2ccc(/C=C3/C(=O)NC(=O)C(C#N)=C3C)o2)ccc1Cl,81*,1,8,14,39*
COC(=O)[C@]12C[C@H](CC(=O)NCc3ccc(C)o3)C(=O)N(Cc3ccc(Cl)cc3Cl)C1=C[C@H](COCc1ccccc1)O[C@@H]2C,·,·,·,8,·
O=C(COC(=O)c1c2c(nc3ccccc13)/C(=C\c1cccs1)CCC2)Nc1ccccc1,1,-4,6,21,11
CCCCNC(=O)C[C@@H]1C(=O)N2CCCC3=C2[C@@]1(C(=O)OCC)CCC3,·,·,·,-1,·
Cc1ccc(NS(=O)(=O)c2ccccc2)c([N+](=O)[O-])c1,-13,-3,0,3,-7
CCn1cc(C(=O)O)c(=O)c2cc(F)c(N3CCN(S(=O)(=O)c4ccc5c(c4)OCCO5)CC3)cc21,1,0,62*,-1,9
NC(=S)n1[nH]c(-c2ccc([N+](=O)[O-])cc2)c(N=Nc2cccc(Cl)c2)c1=O,34,2,13,18,93*
CSc1ccc(/C=N/n2c(COc3ccccc3)n[nH]c2=S)cc1,-13,3,2,28,7
C(=C\c1nc(N2CCCCCC2)c2ccccc2n1)/c1ccccc1,2,3,56*,4,1
CCCC1=NN2C(=N)/C(=C\c3ccc(SCc4ccco4)o3)C(=O)N=C2S1,81*,16,51*,·,26
Cc1cc(C)cc(OCC(=O)Nc2cccc(C(=O)O)c2)c1,-7,-1,-2,5,-6
O=C(N/N=C/C=C/c1ccccc1[N+](=O)[O-])c1ccncc1,-4,2,-1,3,5
COC(=O)C1CN(Cc2ccc(F)cc2)CCS(=O)(=O)N1Cc1ccc(F)cc1 (stereo not drawn),·,·,·,1,·
O=C(O)C1Nc2c(Cl)cc(Cl)c(Cl)c2C2C=CCC12 (stereo not drawn),63*,12,70*,32,24
O=C(CN1CCN(S(=O)(=O)c2ccc(Br)cc2)CC1)c1ccc(O)c(O)c1,5,3,59*,9,0
COC(=O)C1=C(C)N(C)C(=NCc2ccccc2C(F)(F)F)NC1c1cccc(F)c1 (stereo not drawn),·,·,·,6,·
O=C(O)CCCN1C(=O)/C(=C/c2ccc(-c3nc4ccccc4s3)o2)SC1=S,59*,62*,9,18,11
CCOc1ccc2nc3cc(NCc4ccc(OC)cc4)ccc3c(N)c2c1,-1,2,19,·,47*
SMILES,Scp-1 inhibitor,STEP inh,LMPTP block,rCAG binder,NadD inh
CCN(C[C@@H]1[C@@H](c2ccccc2)[C@H](CO)N1S(C)(=O)=O)C(=O)C1CCC1,·,·,·,0,·
CC(=O)N1C(=O)c2cccc3cccc(c23)C(=O)N1C(C)=O,1,·,·,·,·
COc1cccc(/C=C2\CC3(OC(=O)C(C)(C)C)CCCN2C3)c1 (stereo not drawn),·,·,·,2,·
COc1ccc(/C=N/NC(=O)c2ccc(COc3ccccc3Cl)o2)cc1,9,6,4,2,8
O=C(CCN1C(=O)/C(=C/C=C/c2ccccc2)SC1=S)Nc1nc2ccccc2s1,-3,1,1,10,42*
Cc1ccc(C(=O)Nc2nc(-c3ccccn3)cs2)o1,-9,3,5,8,7
CC(C)=CCC/C(C)=C/CNCC(=O)N1c2ccccc2[C@]2(C)C[C@@H]3C(=O)N(C/C=C(\C)CCC=C(C)C)CC(=O)N3[C@H]12,·,·,·,3,·
Cc1ccc(O)c(-c2cc(C(=O)Nc3ccc(S(=O)(=O)N4CC(C)OC(C)C4)cc3)[nH]n2)c1 (stereo not drawn),-7,-4,3,23,7
CC(Oc1ccc2c(-c3ccccc3)cc(=O)oc2c1)C(=O)N[C@H](Cc1c[nH]c2ccccc12)C(=O)O (stereo partly drawn),-1,1,0,31,8
NC(=S)n1[nH]c(-c2ccc([N+](=O)[O-])cc2)c(N=Nc2ccc(O)cc2)c1=O,37,13,21,7,54*
C=CCn1c(Cc2cccs2)nnc1SCC(=O)Nc1ccc2c(c1)OCO2,·,·,·,3,·
CN(C)c1ccc(/C=C/C=C2/SC(=S)N(c3ccccc3)C2=O)cc1,-5,14,19,17,43*
O=C(NCc1ccc2c(c1)OCO2)c1cc2ncc(Br)cn2n1,72*,0,52*,4,18
COC(=O)c1c[nH]c2c1-c1cc(C(=O)OCc3ccccc3)n(S(=O)(=O)c3ccc(C)cc3)c1C(=O)C2=O,5,5,60*,6,23
COc1ccc2nc(N3CCCCC3)c(/C=C3\SC(=S)NC3=O)cc2c1,-3,-2,4,8,16
Cc1nnc(N=c2ssnc2Cl)o1,12,14,55*,5,5
CC(Oc1ccc(Br)cc1)c1nc2c3ccccc3nc(=S)n2[nH]1 (stereo not drawn),-3,0,1,36*,7
C=CCN(CC#Cc1ccccc1)Cc1ccc(OC)cc1OC,·,·,·,1,·
CC(C)(C)S(=O)N1Cc2cc(C(=O)NCc3ccc(Oc4ccccc4)cc3)nc(-c3cccc(-c4cc5ccccc5o4)c3)c2[C@@H]1CCO (stereo partly drawn),·,3,2,·,32*
CCOc1cc(C2Nc3cccc4cccc(c34)N2)ccc1O,10,8,7,·,30*
